Active and inactive are the calls of the source. The rule behind the calls is not given here.
How the values were obtained:
[1] = test system: MCF7; assay: Cytotoxicity against human MCF7 cells assessed as reduction in cell viability at 5 uM by MTT assay; assay type: functional
[2] = test system: BT-549; assay: Cytotoxicity against human BT549 cells assessed as reduction in cell viability at 5 uM by MTT assay; assay type: functional
[3] = test system: MDA-MB-231; assay: Cytotoxicity against human MDA-MB-231 cells assessed as reduction in cell viability by MTT assay; assay type: functional, cell-based
[4] = test system: BT-549; assay: Cytotoxicity against human BT549 cells assessed as reduction in cell viability by MTT assay; assay type: functional, cell-based
[5] = test system: MCF-10A; assay: Cytotoxicity against human MCF10A cells assessed as reduction in cell viability by MTT assay; assay type: cell-based
[6] = test system: MDA-MB-231; assay: Induction of apoptosis in human MDA-MB-231 cells assessed as ratio of cleaved caspase-3 to beta-actin level at 5 uM by western blot analysis (reference value: 1); assay type: functional
[7] = test system: BT-549; assay: Induction of apoptosis in human BT549 cells assessed as ratio of cleaved caspase-3 to beta-actin level at 5 uM by western blot analysis (reference value: 1); assay type: functional
[8] = test system: MCF7; assay: Induction of apoptosis in human MCF7 cells assessed as ratio of cleaved caspase-3 to beta-actin level at 5 uM by western blot analysis (reference value: 1); assay type: functional
[9] = test system: MDA-MB-231; assay: Induction of apoptosis in human MDA-MB-231 cells assessed as ratio of cleaved caspase-8 to beta-actin level at 5 uM by western blot analysis (reference value: 1); assay type: functional
[10] = test system: BT-549; assay: Induction of apoptosis in human BT549 cells assessed as ratio of cleaved caspase-8 to beta-actin level at 5 uM by western blot analysis (reference value: 1); assay type: functional
[11] = test system: MCF-10A; assay: Induction of apoptosis in human MCF10A cells assessed as ratio of cleaved caspase-8 to beta-actin level at 5 uM by western blot analysis (reference value: 1); assay type: cell-based
[12] = test system: MDA-MB-231; assay: Induction of apoptosis in human MDA-MB-231 cells assessed as ratio of cleaved caspase-9 to beta-actin level at 5 uM by western blot analysis (reference value: 1); assay type: functional
[13] = test system: BT-549; assay: Induction of apoptosis in human BT549 cells assessed as ratio of cleaved caspase-9 to beta-actin level at 5 uM by western blot analysis (reference value: 1); assay type: functional
[14] = test system: MCF7; assay: Induction of apoptosis in human MCF7 cells assessed as ratio of cleaved caspase-9 to beta-actin level at 5 uM by western blot analysis (reference value: 1); assay type: functional
[15] = test system: MDA-MB-231; assay: Induction of apoptosis in nuclear fractions of human MDA-MB-231 cells assessed as ratio of cleaved PARP to beta-actin level at 5 uM by western blot analysis (reference value: 1); assay type: functional
[16] = test system: MCF7; assay: Inhibition of colony formation in human MCF7 cells at 5 uM supplemented with fresh medium containing compound every 3 to 4 days for 7 days by crystal violet staining based adherent cell colony-forming assay; assay type: functional
How it was run: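 MCF-7 cells were plated for adherent colony formation and treated for 7 days. Colonies were counted at the end of treatment and normalized to untreated samples.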

[17] = test system: MDA-MB-231; assay: Inhibition of colony formation in human MDA-MB-231 cells at 2 uM supplemented with fresh medium containing compound every 3 days for 10 days by microscopic method based soft agar colony formation assay relative to control; assay type: functional
[18] = test system: MDA-MB-231; assay: Anti-migratory activity against human MDA-MB-231 cells assessed as reduction in wound closure at 2 uM up to 24 hrs by wound-healing assay; assay type: functional, cell-based
How it was run: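 MDA-MB-231 monolayer was scratched to make a wound gap. Cells were treated alongside a DMSO vehicle control, and migration into the gap was imaged at 24 h.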

[19] = test system: MCF7; assay: Inhibition of mammosphere formation in human MCF7 cells at 2 uM after 7 days by microscopic method; assay type: functional, cell-based
How it was run: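 MCF-7 cells were grown under mammosphere-forming conditions with compound. Spheres 60 μm or larger were counted for quantitation.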

[20] = test system: MCF7; assay: Down regulation of c-Myc expression in human MCF7 cells at 5 uM by Western blot analysis; assay type: functional
How it was run: (§1)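 MCF-7 cells were treated and lysates probed by Western blot for CSC-related markers, with β-actin as loading control. Band densitometry was normalized to DMSO-treated samples.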

[21] = test system: MCF7; assay: Down regulation of KLF4 expression in human MCF7 cells at 5 uM by Western blot analysis; assay type: functional; how it was run: as §1
[22] = test system: MCF7; assay: Down regulation of Sox-2 expression in human MCF7 cells at 5 uM by Western blot analysis; assay type: functional; how it was run: as §1
[23] = test system: MDA-MB-231; assay: Down regulation of KLF4 expression in human MDA-MB-231 cells at 5 uM by Western blot analysis; assay type: functional
[24] = test system: MCF7; assay: Inhibition of mammosphere formation in human MCF7 cells assessed as ratio of KLF4 to beta actin level at 5 uM by Western blot analysis (Rvb= 1); assay type: functional
How it was run: (§2)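 Post-treatment cell lysates were probed by Western blot for CSC markers, with β-actin as the loading control. Band densitometry was normalized to DMSO-treated samples.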

[25] = test system: MCF7; assay: Inhibition of mammosphere formation in human MCF7 cells assessed as ratio of Nanog to beta actin level at 5 uM by Western blot analysis (Rvb= 1); assay type: functional; how it was run: as §2
[26] = test system: MCF7; assay: Inhibition of mammosphere formation in human MCF7 cells assessed as ratio of Oct4A to beta actin level at 5 uM by Western blot analysis (Rvb= 1); assay type: functional; how it was run: as §2
[27] = test system: MCF7; assay: Inhibition of mammosphere formation in human MCF7 cells assessed as ratio of Sox2 to beta actin level at 5 uM by Western blot analysis (Rvb= 1); assay type: functional; how it was run: as §2
[28] = test system: BT-549; assay: Inhibition of mammosphere formation in human BT549 cells assessed as ratio of C-Myc to beta actin level at 5 uM by Western blot analysis (Rvb= 1); assay type: functional
[29] = test system: BT-549; assay: Inhibition of mammosphere formation in human BT549 cells assessed as ratio of KLF4 to beta actin level at 5 uM by Western blot analysis (Rvb= 1); assay type: functional
[30] = test system: MDA-MB-231; assay: Effect on epithelial-mesenchymal transition in human MDA-MB-231 cells assessed as ratio of vimentin to beta-actin level at 5 uM by Western blot analysis (reference value: 1); assay type: functional
[31] = test system: BT-549; assay: Effect on epithelial-mesenchymal transition in human BT549 cells assessed as ratio of E-cadherin to beta-actin level at 5 uM by Western blot analysis (reference value: 1); assay type: functional
[32] = test system: BT-549; assay: Effect on epithelial-mesenchymal transition in human BT549 cells assessed as ratio of vimentin to beta-actin level at 5 uM by Western blot analysis (reference value: 1); assay type: functional
[33] = test system: BT-549; assay: Effect on epithelial-mesenchymal transition in human BT549 cells assessed as ratio of slug to beta-actin level at 5 uM by Western blot analysis (reference value: 1); assay type: functional
[34] = test system: MDA-MB-231; assay: Effect on beta-catenin translocation in cytosolic fraction of human MDA-MB-231 cells assessed as ratio of beta-catenin to beta-actin level at 5 uM by Western blot analysis (reference value: 1); assay type: functional
[35] = test system: MDA-MB-231; assay: Effect on beta-catenin translocation in nuclear fraction of human MDA-MB-231 cells assessed as ratio of beta-catenin to beta-actin level at 5 uM by Western blot analysis (reference value: 1); assay type: functional
[36] = test system: BT-549; assay: Effect on beta-catenin translocation in nuclear fraction of human BT549 cells assessed as ratio of beta-catenin to beta-actin level at 5 uM by Western blot analysis (reference value: 1); assay type: functional
[37] = test system: BT-549; assay: Induction of apoptosis in nuclear fractions of human BT549 cells assessed as ratio of PARP to beta-actin level at 5 uM by western blot analysis (reference value: 1); assay type: functional

C=C(c1ccc(C(=O)NCCN2CCCC2)cc1)c1cc2c(cc1C)C(C)(C)CCC2(C)C
Activity [1]: 40%
Activity [2]: 60%
EC50 [3]: < 10 µM
EC50 [4]: < 10 µM
Activity [5]: Non-Toxic
Ratio [6]: 3.4
Ratio [7]: 2.1
Ratio [8]: 1
Ratio [9]: 3.7
Ratio [10]: 1
Ratio [11]: 1
Ratio [12]: 1.7
Ratio [13]: 2.1
Ratio [14]: 1.2
Ratio [15]: 1.5
inhibition (INH) [16]: 80%
inhibition (INH) [17]: 90%
Activity [18]: Active
inhibition [19]: Active
Activity [20]: 10 - 30%
Activity [21]: 10 - 30%
Activity [22]: 60%
Activity [23]: 50%
Ratio [24]: 0.7
Ratio [25]: 0.8
Ratio [26]: 1.1
Ratio [27]: 0.4
Ratio [28]: 0.8
Ratio [29]: 0.8
Ratio [30]: 0.3
Ratio [31]: 6.3
Ratio [32]: 1
Ratio [33]: 0.7
Ratio [34]: 2.1
Ratio [35]: 0.4
Ratio [36]: 0.5
Ratio [37]: 0.9
